Bioassay records deposited in PubChem by several laboratories.
NTR1 agonist – NTR1 (human) agonism | P30989 | NTR1-U2OS beta-arrestin-GFP spot imaging, agonist mode | activation, % at 20 µM | hit rate 0.17% among 330,000 | AID 493036;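 active = activation at or above 40% of the spot to cytoplasm intensity ratio, with at least 20 cells analyzed; inconclusive = wells under 20 cells, flagged as cytotoxic or low count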
Target sequence (P30989 whole entry, looked up): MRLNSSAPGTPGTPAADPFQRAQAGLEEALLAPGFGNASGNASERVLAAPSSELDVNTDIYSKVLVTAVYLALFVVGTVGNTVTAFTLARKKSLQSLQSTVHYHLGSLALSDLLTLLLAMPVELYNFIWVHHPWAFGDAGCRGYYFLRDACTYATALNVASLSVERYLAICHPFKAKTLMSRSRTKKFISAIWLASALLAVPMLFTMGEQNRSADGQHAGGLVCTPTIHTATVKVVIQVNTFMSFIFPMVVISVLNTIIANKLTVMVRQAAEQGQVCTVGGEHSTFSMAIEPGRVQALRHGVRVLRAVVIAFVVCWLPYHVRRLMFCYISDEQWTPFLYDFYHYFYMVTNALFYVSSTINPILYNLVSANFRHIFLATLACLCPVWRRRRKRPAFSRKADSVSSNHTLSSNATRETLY
MC4R barr agon – agonists of human melanocortin 4 receptor (MC4R) beta-arrestin | AID 540308 | activation, % at 8.9 µM | U2OS MC4R beta-arrestin complementation, luminescence; percent of melanotan II response, DMSO zero | hit rate 0.98% among 360,000 | P32245;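 active = activation above a per-plate cutoff, the mean activation of sample wells on that plate plus 3 SD, cut at about 8% in these data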
PREPL inh – inhibitors of human prolyl oligopeptidase-like enzyme PREPL; Q4J6C6; recombinant PREPL, fluorescence polarization activity-based probe; inhibition, % at 5.96 µM; hit rate 0.68% among 320,000; AID 2751; in the data active = inhibition above about 43%
MC4R antagonist – human MC4R antagonism in cAMP assay. hit rate 0.48% among 360,000. inhibition, % at 6.5 µM. MC4R-expressing cells, MTII-stimulated cAMP, LANCE TR-FRET. P32245;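 active = inhibition above its plate's cutoff, the mean of tested wells on that plate plus 3 SD, cut at about 29% in these data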
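Assay system: U2OS-MC4R stable cell line; Also added: Melanotan II; Technique: Eu-cAMP/anti-cAMP TR-FRET, emission 671 nm; Times: 30-min compound, 1-h challenge, 1-h detection, room temperature.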
m5-HT2A agonist – mouse HTR2A agonism via beta-arrestin recruitment; P35363; CHO-K1 mHTR2A beta-arrestin complementation, luminescence; percent of 30 µM serotonin response; activation, % at 7.6 µM; hit rate 0.66% among 360,000; AID 624169;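 active = activation above a run cutoff, the mean activation of all tested compounds plus 3 SD, cut at about 14% in these data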
Lipid droplet – modulators of hepatic lipid droplet formation. inhibition, % at 6.5 µM. hit rate 0.4% among 240,000. AML12 mouse hepatocytes, oleate lipid droplets, BODIPY imaging;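 active = lipid droplet intensity inhibited by at least 50%, with more than 500 cells counted; inconclusive = wells with under 300 cells, treated as cytotoxic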
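Assay system: AML12 mouse liver cells | Compound dosing: One dose, 6.5 µM compound | Read-out basis: Droplet intensity reduction, % inhibition | Measured by: Fluorescence imaging, 20x objective, two fields per well | Schedule: Overnight treatment with compound plus oleate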
MOR ag counter – activates human mu opioid receptor in HTR2A counterscreen; shares compounds with m5-HT2A agonist; U2OS OPRM1 beta-arrestin PathHunter, luminescence; DMSO 0%, DAMGO 9.3 µM 100%; activation, % at 9.3 µM; hit rate 5.3% among 2,300;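 active = mean activation above the mean of DMSO-only wells plus 3 SD, cut at about 0.5% in these data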
m5-HT2A ag conf – mouse HTR2A agonism confirmed. activation, % at 7.6 µM. hit rate 19% among 2,300. AID 624381. CHO-K1 PathHunter beta-arrestin recruitment, luminescence; DMSO 0%, 30 µM serotonin 100%. shares compounds with m5-HT2A agonist;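 active = mean activation across triplicates above the hit threshold derived in the original primary screen, cut at about 15% in these data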
A number is an active result; - = inactive; ? = inconclusive; . = not tested or not shown. Compounds with a hit are over-represented: about 2.7% of the library has one in this group of screens.

SMILES	NTR1 agonist	MC4R barr agon	PREPL inh	MC4R antagonist	m5-HT2A agonist	Lipid droplet	MOR ag counter	m5-HT2A ag conf
CC(=O)OC(C)(C)/C=C/C(=O)C(C)(O)C1[C@H](O)C[C@@]2(C)C3CC=C4C(CC[C@@H](O)C4(C)C)[C@]3(CO)C(=O)C[C@]12C (stereo partly drawn)	-	-	-	-	25.2	?	-	-
CCC(C)N1CCN(C(=O)Cc2ccccc2)CC1 (stereo not drawn)	-	-	-	-	20.1	-	-	-
O=C(Cc1ccc(Br)cc1)N1CCN(Cc2ccccc2)CC1	-	-	-	-	21.4	-	-	-
COc1ccc(CCNCc2ccsc2)cc1OC	-	-	-	-	18.8	-	-	-
COC(/C(C)=C/C=C/C(C)=C/c1coc(C)n1)C(C)C1CC(O)C2(C)OC2C=CC(C)C2CC(CC(=O)O2)CC2OC2C(=O)O1 (stereo not drawn)	.	-	.	-	-	.	.	.
c1ccc2oc(N3CCNCC3)nc2c1	-	-	-	-	29.4	.	-	-
CCOc1cc2c(cc1OCC)-n1cccc1C(c1cc(OC)ccc1F)NC2 (stereo not drawn)	-	-	-	-	-	-	.	.
O=C(NCP(=O)(Oc1ccccc1)Oc1ccccc1)OCc1ccccc1	.	.	.	.	-	.	.	.
CN1CCN(c2nc3ccccc3o2)CC1	-	-	-	-	-	-	.	.
Cn1c(=O)cc(SCC(=O)N2CCC3(CC2)OCCO3)c2ccc(Cl)cc21	-	-	-	-	16.4	-	-	-
